# The list is not random: actives were taken first. Their share in the collection is about 4%.
# Arrestin-AP2 inh: inhibitors of beta-arrestin/AP2 binding, primary screen, biochemical, GPCR trafficking, flow cytometry. inhibition, % at 10 µM. 0.31% of 340,000 active. beta-arrestin 1 C-terminal peptide binding to AP2 beta2-adaptin appendage (human). AID 504490, 2011. FITC-arrestin peptide / GST-AP2 beads; AP2 beta2 appendage carries R879A mutation;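 active = inhibition above a set limit, near 3 SD of compounds lacking own fluorescence, cut at about 54% in these data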;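 note: plate controls were DMSO wells for no effect and 5 µM unlabelled arrestin peptide for full effect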
#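 Material – GST-tagged AP2 beta2-adaptin appendage (R879A) on 4 µm glutathione beads · Probe or stimulus – fluorescein-tagged arrestin peptide at 50 nM final · Timing – 12 min plus 1 h, RT · Detection – bead flow cytometry, FITC channel · Read-out basis – inhibition as reduced fluorescein signal on beads, percent · Medium – PBS plus Tween 20 (0.05%) and BSA (0.1%)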
# iPSC survival up: enhancers of single-cell hiPSC survival, primary screen, ATPlite luminescence; 0.044% of 360,000 active; AID 602274, 2012; 100% = ROCK inhibitor wells, 0% = DMSO; survival enhancement, % at 20 µM; in the data active = survival enhancement above about 18%;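 note: cells exposed to compounds for 16 hours before the ATP read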
# Cardio protect: cardioprotection against H2O2-induced cell death, primary screen, uHTS, H9c2 cells, ATPLite luminescence. H9c2 cardiomyocytes, H2O2 injury protection, 2 h. protection from H2O2 cell death, % at 20 µM. 0.63% of 360,000 active. AID 588492, 2011;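 active = compounds giving at least 50% protection of heart cells from peroxide-induced death in the single-dose screen, raw or plate-pattern-corrected value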;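 note: 0% = DMSO wells with peroxide and 100% = DMSO wells without peroxide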
# NR3A LBD binder: binders of NR3A ligand-binding domain, primary screen, biophysical, differential scanning fluorimetry, uHTS; NR3A LBD differential scanning fluorimetry, Tm shift; 0% = protein alone, 100% = glycine-bound protein; AID 1259313, 2017; 2.5% of 340,000 active; Tm shift relative to glycine control, % at 25 µM;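 active = melting temperature shift of at least 10% of the positive control shift, at one fixed dose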
# FAS-TE inh: FAS thioesterase domain inhibitors, primary screen, biochemical, fluorescence intensity, uHTS; Fatty acid synthase (Homo sapiens), P49327; recombinant FAS-TE, OMFH fluorogenic substrate, fluorescence endpoint; inhibition, % at 15 µM; 0.67% of 360,000 active; AID 602261, 2012;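 active = compounds whose normalised, plate-corrected inhibition of enzyme fluorescence in the single-dose primary screen is 50% or more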;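 note: 0% = DMSO with enzyme and 100% = substrate without enzyme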
# SENP1 inh: human SENP1 catalytic domain inhibitors, primary screen, biochemical, FRET, uHTS | Sentrin-specific protease 1 (Homo sapiens), Q9P0U3 | recombinant SENP1 catalytic domain, CyPet-SUMO1-YPet FRET cleavage | inhibition, % at 10 µM | 0.21% of 360,000 active;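 active = inhibition at least 30% at 10 µM, raw YFP signal under a set limit, fluorescence ratio 0.5 to 1.5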;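 note: 0% = enzyme with DMSO and 100% = no enzyme wells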
# Target sequence (Q9P0U3 419-644 limits assumed): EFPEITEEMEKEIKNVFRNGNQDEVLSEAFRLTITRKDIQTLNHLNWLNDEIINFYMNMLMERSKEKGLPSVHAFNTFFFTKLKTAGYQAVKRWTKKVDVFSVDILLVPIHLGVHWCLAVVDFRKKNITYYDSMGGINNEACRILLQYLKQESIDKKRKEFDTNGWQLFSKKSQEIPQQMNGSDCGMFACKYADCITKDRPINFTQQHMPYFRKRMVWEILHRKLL
#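 System: Recombinant human SENP1 catalytic domain, His6-tagged | Incubation: Enzyme reaction for 50 min at room temperature, dark | Medium: Tris pH 8 with BME, BSA, NP40 and catalase | Also added: 25 nM SUMO1 FRET substrate | Compound: 10 µM single point, 0.5% DMSO | Measured by: FRET fluorescence in CFP and YFP emission channels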
# * hit, by the source's call; . = no result shown.
SMILES,Arrestin-AP2 inh,iPSC survival up,Cardio protect,NR3A LBD binder,FAS-TE inh,SENP1 inh
CC(=O)c1ccc(N2CCN(C(=S)NCc3ccco3)CC2)cc1,-17,1,-2,0,0,1
O=C(NCCc1cccnc1)C1CCC(=O)N(Cc2cccc(C(F)(F)F)c2)C1 (stereo not drawn),5,-1,0,0,-4,0
O=C1Nc2ccccc2-n2nnnc2C1N1CCN(C(=O)c2ccco2)CC1 (stereo not drawn),.,.,.,.,.,-6
Cc1c(Nc2nc3ccccc3n3cnnc23)cccc1[N+](=O)[O-],-1,0,4,1,1,6
O=C(/C=C/c1ccccc1)NC(NC(=S)Nc1cccc(O)c1)C(Cl)(Cl)Cl (stereo not drawn),0,0,-2,21*,15,1
CCCNC(=O)c1ccccc1NS(=O)(=O)c1ccc(OC)c(OC)c1,-2,-4,4,1,-8,1
COc1cc(S(=O)(=O)Nc2c(C)nn(C)c2C)ccc1NC(C)=O,-6,0,1,0,-8,0
COc1ccc(Cl)cc1NC(=O)C(C)OC(=O)c1ccc(NS(=O)(=O)c2ccc3[nH]c(=O)[nH]c3c2)cc1 (stereo not drawn),-10,0,-2,18*,22,5
Cc1ccc(C)c(C(O)c2ncc(-c3ccccc3)[nH]2)c1 (stereo not drawn),.,-1,-2,.,-5,2
COc1ccc(-c2csc(NC(=O)CN3C(=O)C4CC=CCC4C3=O)n2)cc1OC (stereo not drawn),-5,0,6,-1,-4,0
CC(=O)N1C[C@@H](CO)[C@@H](N(C)C(=O)C2CCCCC2)C[C@H]1c1ccccc1,.,7,6,.,-5,0
COc1ccc(O)c(/C=N/Nc2nc(C)cc(-c3ccccc3)n2)c1,16,1,66*,7,28,4
COc1cc(C)ccc1NC(=O)Cc1csc(NC(=O)Nc2ccccc2OC)n1,-15,1,10,4,19,1
COc1cc(C(=O)NC(C)c2ccc(S(N)(=O)=O)cc2)ccc1OCC(=O)N1CCOCC1 (stereo not drawn),10,0,-2,11*,-3,1
COc1ncnc2c1NC1=C(S2)C(=NCCC(=O)O)CC(C)(C)C1,-3,1,-1,1,-28,52*
CCOc1ccccc1N1CCN(C(=O)c2ccccc2)CC1,-1,0,-2,-3,-5,0
CCOc1ccc(C(=O)Nc2ccc(NC(=O)c3ccco3)c(Cl)c2)cc1Br,0,-2,8,40*,-8,-4
CCn1c(=Nc2ccc(N3CCOCC3)cc2)ccc2ccccc21,3,0,0,14*,-3,2
CCOC(=O)c1ccc(NC(=S)NCCc2ccccc2)cc1,5,-4,-24,6,21,0
CC1=Nc2ccccc2/C1=C\c1sc(Nc2ccc(C)cc2)nc1O,-3,-2,-6,21*,13,-24
CSc1ccc(CNC(=O)C2(C)CCCN(C(C)=O)C2)cc1 (stereo not drawn),.,-1,0,.,-6,1
CCOC(=O)c1ccc(Nc2cc(C)nc(-c3ccccc3)n2)cc1,1,0,-7,10*,26,0
Cc1ccc(SCCNC(=S)Nc2cc(C)cc(C)c2)cc1,19,-3,-22,-1,12,3
CC(=O)Nc1cc(-c2cccc(C(=O)N(C)C)c2)cn2c(-c3ccccc3)cnc12,.,4,19,.,-3,-3
O=C(NC(=S)Nc1cc(Cl)ccc1O)c1cccc(Br)c1,-16,1,-4,18*,5,3
SMILES,Arrestin-AP2 inh,iPSC survival up,Cardio protect,NR3A LBD binder,FAS-TE inh,SENP1 inh
O=C(NCCc1ccc(F)cc1)c1ccc([N+](=O)[O-])cc1,5,1,-6,-2,28,1
Cc1ccc(N2C(=O)C3C4C=CC(CNC(=S)Nc5cccc(Cl)c5)(O4)C3C2=O)cc1 (stereo not drawn),4,-2,-5,20*,21,-1
COc1ccc(C(=O)c2c(-c3ccc(OC)cc3)oc3ccccc23)cc1,1,-3,-7,-3,28,3
COc1ccccc1-n1c(SCC(=O)NCc2ccc3c(c2)OCO3)nc2cc([N+](=O)[O-])ccc21,6,-2,107*,0,37,2
Nc1cc(=O)[nH]c(SCC(=O)Nc2cc(S(=O)(=O)N3CCCCCC3)ccc2Cl)n1,15,2,-9,-2,-12,-2
COC(=O)c1cc(Cl)c(NC(=O)/C=C/c2ccc(OC)c(OC)c2)cc1OC,2,4,68*,0,17,-1
CNC(=O)c1ccc(Nc2nnc(-c3ccc(O)cc3)c3ccccc23)cc1,-6,-1,31,0,-3,-7
O=C(Nc1ccc(NC(=O)c2ccccc2O)cc1)Nc1ccc(F)cc1F,-1,0,3,31*,-2,1
Cc1c(N(C)C(=O)C23CC4CC(CC(C4)C2)C3)c(=O)n(-c2ccccc2)n1C,0,10,4,11*,-3,2
O=C(Nc1cccc(F)c1)c1ccc(S(=O)(=O)N2CCCCC2)cc1,5,0,-4,17*,12,1
NC(=S)NN=C1C=CCCC1,-14,-3,-6,1,-8,1
COc1ccc(S(=O)(=O)NC(=O)C2(C)CCN2C(=O)Cc2cc(F)ccc2F)cc1 (stereo not drawn),.,-3,7,.,-9,2
CCn1cc(C(=O)N2CCc3ccccc32)c(=O)c2cc(S(=O)(=O)N(C)C3CCCCC3)ccc21,-5,1,63*,8,17,1
Cc1ccc(C)c(NC(=O)C(Sc2nc3ccccc3c(=O)n2CC(C)C)c2ccccc2)c1 (stereo not drawn),4,-1,80*,-18,-7,-1
CCN(CC)C(=O)c1cccc(-c2csc(C(NC(C)=O)c3cccc(OC)c3)n2)c1 (stereo not drawn),.,0,-1,.,0,2
COc1cccc(CNc2nc3cc(-c4ccccc4CO)sc3c(=O)n2C)c1,.,-2,-1,.,5,0
COc1cc(/C=N/NC(=O)CC2(C)OCCO2)cc(Br)c1O,10,0,4,37*,-5,-2
Cc1ccc(NC(=O)Nc2ccc(Cl)cc2)c(Br)c1,1,1,-14,35*,-2,-2
CCOc1ccc(NC(C(=O)Nc2cccc(C(C)=O)c2)c2ccccc2)cc1 (stereo not drawn),6,-1,-10,-8,21,0

# From PubChem BioAssay
